Active and inactive are the calls of the source.
Legend:
[1] = test system: Mus musculus; assay: Neurotoxicity in mouse at 300 mg/kg, ip after 0.5 hrs by rotarod test; assay type: toxicity, organism-based; conditions: in vivo
How it was run: (§1)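 Mice were dosed ip with compound suspended in 0.5% methylcellulose. Rotarod: a 1 in. knurled rod turning at 6 rpm. Neurotoxicity was scored as failure to stay on the rod for at least 1 min in each of three trials. Results are given as the number of animals affected out of the number tested.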

[2] = test system: Mus musculus; assay: Neurotoxicity in mouse at 30 mg/kg, ip after 0.5 hrs by rotarod test; assay type: toxicity, organism-based; conditions: in vivo; how it was run: as §1
[3] = test system: Mus musculus; assay: Neurotoxicity in mouse at 100 mg/kg, ip after 0.5 hrs by rotarod test; assay type: toxicity, organism-based; conditions: in vivo; how it was run: as §1
[4] = test system: Mus musculus; assay: Neurotoxicity in mouse at 50 mg/kg, ip after 4 hrs by rotarod test; assay type: toxicity, organism-based; conditions: in vivo; how it was run: as §1
[5] = test system: Mus musculus; assay: Neurotoxicity in mouse at 50 mg/kg, ip after 1 hr by rotarod test; assay type: toxicity, organism-based; conditions: in vivo; how it was run: as §1
[6] = test system: Mus musculus; assay: Neurotoxicity in mouse at 50 mg/kg, ip after 2 hrs by rotarod test; assay type: toxicity, organism-based; conditions: in vivo; how it was run: as §1
[7] = test system: Mus musculus; assay: Neurotoxicity in mouse at 30 mg/kg, ip after 4 hrs by rotarod test; assay type: toxicity, organism-based; conditions: in vivo; how it was run: as §1
[8] = test system: Mus musculus; assay: Neurotoxicity in mouse at 100 mg/kg, ip after 4 hrs by rotarod test; assay type: toxicity, organism-based; conditions: in vivo; how it was run: as §1
[9] = test system: Mus musculus; assay: Neurotoxicity in mouse at 100 mg/kg, ip after 2 hrs by rotarod test; assay type: toxicity, organism-based; conditions: in vivo; how it was run: as §1
[10] = test system: Mus musculus; assay: Anticonvulsant activity in mouse assessed as protection against subcutaneous pentylenetetrazol-induced seizures at 30 mg/kg, ip measured after 4 hrs; assay type: functional, organism-based
How it was run: (§2)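 Mice dosed ip as 0.5% methylcellulose suspension; pentylenetetrazole 85 mg/kg in 0.9% NaCl injected subcutaneously into posterior midline, animals watched at least 30 min. Protection = no threshold seizure (single clonic spasm episode lasting ≥5 s); scored protected/tested.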

[11] = test system: Mus musculus; assay: Anticonvulsant activity in mouse assessed as protection against maximal electric shock-induced seizures at 100 mg/kg, ip measured after 4 hrs; assay type: functional, organism-based
How it was run: (§3)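 Mice dosed ip with suspension in 0.5% methylcellulose; maximal electroshock applied at the listed time after dosing. Protection = abolition of hindlimb tonic extension component of seizure; reported as animals protected/animals tested.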

[12] = test system: Mus musculus; assay: Anticonvulsant activity in mouse assessed as protection against maximal electric shock-induced seizures at 30 mg/kg, ip measured after 4 hrs; assay type: functional, organism-based; how it was run: as §3
[13] = test system: Mus musculus; assay: Anticonvulsant activity in mouse assessed as protection against subcutaneous pentylenetetrazol-induced seizures at 300 mg/kg, ip measured after 4 hrs; assay type: functional, organism-based; how it was run: as §2
[14] = test system: Mus musculus; assay: Anticonvulsant activity in mouse assessed as protection against subcutaneous pentylenetetrazol-induced seizures at 30 mg/kg, ip measured after 0.5 hrs; assay type: functional, organism-based; how it was run: as §2
[15] = test system: Mus musculus; assay: Anticonvulsant activity in mouse assessed as protection against maximal electric shock-induced seizures at 100 mg/kg, ip measured after 0.5 hrs; assay type: functional, organism-based; how it was run: as §3
[16] = test system: Mus musculus; assay: Anticonvulsant activity in mouse assessed as protection against maximal electric shock-induced seizures at 30 mg/kg, ip measured after 0.5 hrs; assay type: functional, organism-based; how it was run: as §3
[17] = test system: Mus musculus; assay: Anticonvulsant activity in mouse assessed as protection against subcutaneous pentylenetetrazol-induced seizures at 100 mg/kg, ip measured after 0.5 hrs; assay type: functional, organism-based; how it was run: as §2
[18] = test system: Mus musculus; assay: Neurotoxicity in mouse at 300 mg/kg, ip after 4 hrs by rotarod test; assay type: toxicity, organism-based; conditions: in vivo; how it was run: as §1
[19] = test system: Mus musculus; assay: Anticonvulsant activity in mouse assessed as protection against maximal electric shock-induced seizures at 300 mg/kg, ip measured after 0.5 hrs; assay type: functional, organism-based; how it was run: as §3
[20] = test system: Mus musculus; assay: Anticonvulsant activity in mouse assessed as protection against maximal electric shock-induced seizures at 300 mg/kg, ip measured after 4 hrs; assay type: functional, organism-based; how it was run: as §3
[21] = test system: Mus musculus; assay: Anticonvulsant activity in mouse assessed as protection against subcutaneous pentylenetetrazol-induced seizures at 100 mg/kg, ip measured after 4 hrs; assay type: functional, organism-based; how it was run: as §2
[22] = test system: Mus musculus; assay: Anticonvulsant activity in mouse assessed as protection against subcutaneous pentylenetetrazol-induced seizures at 300 mg/kg, ip measured after 0.5 hrs; assay type: functional, organism-based; how it was run: as §2

Structure (SMILES) | Activity [1] | Activity [2] | Activity [3] | Activity [7] | Activity [10] | Activity [11] | Activity [12] | Activity [13] | Activity [15] | Activity [16] | Activity [17] | other results
Cc1cccc(C)c1OCCOCCN[C@H](C)CO | Toxic | Non-toxic | Toxic | Non-toxic |  |  |  |  |  |  |  | Activity [4]: Non-toxic; Activity [5]: Non-toxic; Activity [6]: Non-toxic
Cc1cccc(OCCN2CCC(O)CC2)c1C |  |  |  |  |  |  |  |  |  |  |  | Activity [8]: Non-toxic; Activity [9]: Non-toxic
CCC(CO)NCCOCCOc1c(C)cccc1C (stereo not given) | Toxic | Non-toxic | Toxic | Non-toxic | inactive | inactive | inactive | inactive | Active | inactive | inactive | Activity [14]: inactive
Cc1cccc(OCCNCC(O)c2ccccc2)c1C (stereo not given) |  | Non-toxic |  | Non-toxic | inactive | inactive | inactive | inactive | inactive | inactive | inactive | Activity [18]: Non-toxic; Activity [19]: inactive; Activity [20]: inactive; Activity [21]: inactive; Activity [22]: inactive

— ChEMBL document CHEMBL3774372, “Design, physico-chemical properties and biological evaluation of some new N-[(phenoxy)alkyl]- and N-{2-[2-(phenoxy)ethoxy]ethyl}aminoalkanols as anticonvulsant agents” (Bioorg Med Chem, 2016)
